Calls of active or inactive are those of the source. No cut-off for these calls is given here.
How the values were obtained:
[1] = molecular target: Inhibitor of nuclear factor kappa-B kinase subunit epsilon (Homo sapiens) (UniProt Q14164); assay: Inhibition of recombinant human N-terminal GST-tagged IKKepsilon (1 to 716 residues) expressed in baculovirus infected Sf21 cells assessed as remaining activity at 1 uM using MBP as substrate incubated for 30 mins in presence of [gamma-33P]ATP by filter binding method relative to control
Sequence of Inhibitor of nuclear factor kappa-B kinase subunit epsilon (Homo sapiens) (Q14164 whole entry, the tested form may be a part): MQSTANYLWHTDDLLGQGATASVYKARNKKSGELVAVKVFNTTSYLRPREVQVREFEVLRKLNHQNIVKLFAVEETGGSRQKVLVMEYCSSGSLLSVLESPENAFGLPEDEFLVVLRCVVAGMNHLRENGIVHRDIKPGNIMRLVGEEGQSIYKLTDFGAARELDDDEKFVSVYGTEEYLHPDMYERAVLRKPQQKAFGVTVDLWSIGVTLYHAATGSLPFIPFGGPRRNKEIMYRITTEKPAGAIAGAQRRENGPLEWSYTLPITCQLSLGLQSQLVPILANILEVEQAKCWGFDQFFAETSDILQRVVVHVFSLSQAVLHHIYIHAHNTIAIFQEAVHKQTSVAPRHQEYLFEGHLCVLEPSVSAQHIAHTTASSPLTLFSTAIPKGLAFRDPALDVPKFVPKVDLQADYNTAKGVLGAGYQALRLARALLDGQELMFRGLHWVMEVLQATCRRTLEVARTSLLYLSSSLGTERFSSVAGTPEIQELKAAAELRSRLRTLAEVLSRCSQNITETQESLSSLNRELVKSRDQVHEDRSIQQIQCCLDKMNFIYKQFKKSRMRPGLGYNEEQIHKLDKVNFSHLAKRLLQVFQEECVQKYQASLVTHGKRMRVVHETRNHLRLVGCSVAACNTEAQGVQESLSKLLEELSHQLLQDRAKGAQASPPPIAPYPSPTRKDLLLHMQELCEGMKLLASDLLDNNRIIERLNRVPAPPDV
Procedure, shortened: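 Incubation was 30 min at room temperature (21 °C) under conditions linear with time and enzyme amount. Activity is reported as percent of control lacking compound, triplicate mean ± S.D.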

[2] = molecular target: Dual specificity mitogen-activated protein kinase kinase 1 (Homo sapiens) (UniProt Q02750); assay: Inhibition of recombinant human MKK1 (2 to 393 residues) expressed in Escherichia coli assessed as remaining activity at 1 uM using MBP as substrate incubated for 30 mins in presence of [gamma-33P]ATP by filter binding method relative to control
Sequence of Dual specificity mitogen-activated protein kinase kinase 1 (Homo sapiens) (Q02750 whole entry, the tested form may be a part): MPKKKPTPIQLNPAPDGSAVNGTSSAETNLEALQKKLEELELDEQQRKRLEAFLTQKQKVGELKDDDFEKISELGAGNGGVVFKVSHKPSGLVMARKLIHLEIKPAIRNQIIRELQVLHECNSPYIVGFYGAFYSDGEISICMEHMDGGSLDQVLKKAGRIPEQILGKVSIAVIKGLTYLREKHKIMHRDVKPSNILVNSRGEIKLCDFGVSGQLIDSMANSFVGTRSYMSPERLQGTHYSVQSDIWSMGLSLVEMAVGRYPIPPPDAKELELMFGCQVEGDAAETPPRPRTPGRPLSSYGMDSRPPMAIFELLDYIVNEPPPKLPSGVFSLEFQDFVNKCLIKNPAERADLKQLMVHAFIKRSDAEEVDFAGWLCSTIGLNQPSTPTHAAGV
Procedure, shortened: (§1)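 Kinase panel run robotically at 21 °C for 30 min, linear in time and enzyme. […] Compound tested at 1 or 10 µM. Activity given as percentage of incubations without compound, mean of triplicates ± S.D.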

[3] = molecular target: Insulin-like growth factor 1 receptor (Homo sapiens) (UniProt P08069); assay: Inhibition of recombinant human N-terminal His6-tagged IGF1R (954 to 1367 residues) expressed in baculovirus infected Sf21 cells assessed as remaining activity at 1 uM using KKKSPGEYVNIEFG as substrate incubated for 30 mins in presence of [gamma-33P]ATP by filter binding method relative to control
Procedure, shortened: (§2)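 Radiometric kinase panel run robotically at room temperature (21 °C) for 30 min, linear in time and enzyme. […] Activity is expressed as percent of control without compound, from triplicate determinations ± S.D.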

[4] = molecular target: Mitogen-activated protein kinase 3 (Homo sapiens) (UniProt P27361); assay: Inhibition of recombinant human N-terminal GST-tagged ERK1 (2 to 379 residues) expressed in Escherichia coli assessed as remaining activity at 1 uM using MBP as substrate incubated for 30 mins in presence of [gamma-33P]ATP by filter binding method relative to control; procedure, shortened: as §1
Sequence of Mitogen-activated protein kinase 3 (Homo sapiens) (P27361 whole entry, the tested form may be a part): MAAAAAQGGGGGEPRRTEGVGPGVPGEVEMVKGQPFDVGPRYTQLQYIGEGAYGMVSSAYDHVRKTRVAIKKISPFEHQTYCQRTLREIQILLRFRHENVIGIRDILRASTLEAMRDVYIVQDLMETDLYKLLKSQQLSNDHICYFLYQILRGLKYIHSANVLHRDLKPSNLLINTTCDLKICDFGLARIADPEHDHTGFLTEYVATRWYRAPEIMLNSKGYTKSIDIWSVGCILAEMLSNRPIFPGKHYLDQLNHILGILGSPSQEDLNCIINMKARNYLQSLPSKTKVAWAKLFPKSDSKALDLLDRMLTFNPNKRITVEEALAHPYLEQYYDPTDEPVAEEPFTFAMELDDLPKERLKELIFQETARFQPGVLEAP

[5] = molecular target: Serine/threonine-protein kinase pim-2 (Homo sapiens) (UniProt Q9P1W9); assay: Inhibition of recombinant human N-terminal GST-tagged PIM2 (2 to 334 residues) expressed in Escherichia coli assessed as remaining activity at 1 uM using RSRHSSYPAGT as substrate incubated for 30 mins in presence of [gamma-33P]ATP by filter binding method relative to control; procedure, shortened: as §2
Sequence of Serine/threonine-protein kinase pim-2 (Homo sapiens) (Q9P1W9 whole entry, looked up, the tested form may be a part): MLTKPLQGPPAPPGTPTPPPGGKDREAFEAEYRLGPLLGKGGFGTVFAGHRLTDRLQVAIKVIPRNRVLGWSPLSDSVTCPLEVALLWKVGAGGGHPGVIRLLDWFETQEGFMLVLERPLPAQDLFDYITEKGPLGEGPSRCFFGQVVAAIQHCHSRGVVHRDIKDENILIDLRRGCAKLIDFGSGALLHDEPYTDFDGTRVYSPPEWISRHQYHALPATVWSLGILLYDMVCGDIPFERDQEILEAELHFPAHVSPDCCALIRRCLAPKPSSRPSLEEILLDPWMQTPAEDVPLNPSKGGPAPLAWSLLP

[6] = molecular target: Ephrin type-B receptor 3 (Homo sapiens) (UniProt P54753); assay: Inhibition of recombinant human N-terminal His6-tagged EPHB3 (561 to 998 residues) expressed in Escherichia coli assessed as remaining activity at 1 uM using Poly(Glu, Tyr) as substrate incubated for 30 mins in presence of [gamma-33P]ATP by filter binding method relative to control
Procedure, shortened: (§3)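 Panel assays were run for 30 min at 21 °C, within the linear range for time and enzyme. […] Results are percent activity remaining relative to compound-free control, averaged from triplicate ± S.D.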

[7] = molecular target: Serine/threonine-protein kinase BRSK2 (Homo sapiens) (UniProt Q8IWQ3); assay: Inhibition of recombinant human N-terminal His6-tagged BRSK2 (2 to 674 residues) expressed in baculovirus infected Sf21 cells assessed as remaining activity at 1 uM using KKLNRTLSFAEPG as substrate incubated for 30 mins in presence of [gamma-33P]ATP by filter binding method relative to control
Sequence of Serine/threonine-protein kinase BRSK2 (Homo sapiens) (Q8IWQ3 whole entry, the tested form may be a part): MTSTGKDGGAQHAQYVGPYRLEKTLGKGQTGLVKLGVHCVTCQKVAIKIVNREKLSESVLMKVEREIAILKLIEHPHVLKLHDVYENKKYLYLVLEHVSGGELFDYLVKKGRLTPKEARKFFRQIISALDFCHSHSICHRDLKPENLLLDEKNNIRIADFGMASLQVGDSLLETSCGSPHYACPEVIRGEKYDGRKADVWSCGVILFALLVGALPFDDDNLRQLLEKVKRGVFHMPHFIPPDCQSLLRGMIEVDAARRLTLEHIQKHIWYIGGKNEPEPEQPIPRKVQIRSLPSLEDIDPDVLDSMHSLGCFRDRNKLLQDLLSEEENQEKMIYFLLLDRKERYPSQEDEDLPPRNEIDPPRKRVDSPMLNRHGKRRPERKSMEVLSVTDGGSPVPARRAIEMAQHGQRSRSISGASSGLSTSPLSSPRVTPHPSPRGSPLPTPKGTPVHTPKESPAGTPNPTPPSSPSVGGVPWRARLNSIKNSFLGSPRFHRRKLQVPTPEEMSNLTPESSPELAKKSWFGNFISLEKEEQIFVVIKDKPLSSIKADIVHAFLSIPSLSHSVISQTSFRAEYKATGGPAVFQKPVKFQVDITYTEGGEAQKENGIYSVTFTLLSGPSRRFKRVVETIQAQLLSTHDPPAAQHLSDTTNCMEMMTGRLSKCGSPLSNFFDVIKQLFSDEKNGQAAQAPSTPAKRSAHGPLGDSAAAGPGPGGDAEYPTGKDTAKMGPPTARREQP
Procedure, shortened: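 Assays ran 30 min at 21 °C, robotically and in the linear range. Remaining activity is given relative to incubations lacking compound, as the average of triplicate determinations ± S.D.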

HEK293 = assay: Inhibition of PI3K in serum starved HEK293 cells expressing GST-tagged-AKT1 S473D mutant assessed as reduction in IGF1-stimulated AKT1 phosphorylation at Thr308 residue at 100 to 1000 nM incubated for 20 mins by immunoblot analysis; type: cell-based; conditions: Homo sapiens, dose 100-1000 nM
Procedure, shortened: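 HEK-293 cells transfected with wild-type or S473D GST–Akt1. At 24 h, serum-starved 16 h, pretreated 30 min with inhibitor, then stimulated with IGF-1 for 20 min. Lysates immunoblotted for Thr308 phosphorylation. Three separate experiments.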

[8] = molecular target: Mitogen-activated protein kinase 15 (Homo sapiens) (UniProt Q8TD08); assay: Inhibition of recombinant human N-terminal His6-tagged ERK8 (2 to 544 residues) expressed in baculovirus infected Sf21 cells assessed as remaining activity at 1 uM using MBP as substrate incubated for 30 mins in presence of [gamma-33P]ATP by filter binding method relative to control; procedure, shortened: as §2
Sequence of Mitogen-activated protein kinase 15 (Homo sapiens) (Q8TD08 whole entry, the tested form may be a part): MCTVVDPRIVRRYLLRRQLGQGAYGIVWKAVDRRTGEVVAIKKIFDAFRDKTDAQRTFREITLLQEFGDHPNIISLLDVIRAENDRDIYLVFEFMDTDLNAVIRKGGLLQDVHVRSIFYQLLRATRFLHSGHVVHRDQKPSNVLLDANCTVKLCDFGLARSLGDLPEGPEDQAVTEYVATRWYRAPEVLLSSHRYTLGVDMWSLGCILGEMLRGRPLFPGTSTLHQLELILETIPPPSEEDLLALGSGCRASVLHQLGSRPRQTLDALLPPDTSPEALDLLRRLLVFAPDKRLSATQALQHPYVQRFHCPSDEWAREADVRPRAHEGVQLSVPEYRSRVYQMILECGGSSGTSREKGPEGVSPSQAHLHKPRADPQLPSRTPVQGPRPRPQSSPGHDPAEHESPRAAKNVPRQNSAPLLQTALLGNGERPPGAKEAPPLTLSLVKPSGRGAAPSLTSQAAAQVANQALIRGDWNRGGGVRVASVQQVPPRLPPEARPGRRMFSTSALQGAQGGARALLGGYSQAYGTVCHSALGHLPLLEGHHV

[9] = molecular target: Mitogen-activated protein kinase 15 (Homo sapiens) (UniProt Q8TD08); assay: Inhibition of recombinant human N-terminal His6-tagged ERK8 (2 to 544 residues) expressed in baculovirus infected Sf21 cells assessed as remaining activity at 10 uM using MBP as substrate incubated for 30 mins in presence of [gamma-33P]ATP by filter binding method relative to control; procedure, shortened: as §2
[10] = molecular target: Phosphatidylinositol 3-kinase catalytic subunit type 3 (Homo sapiens) (UniProt Q8NEB9); assay: Inhibition of VPS34 (unknown origin) assessed as remaining activity at 1 uM using phosphatidylinositol as substrate incubated for 60 mins in presence of ATP relative to control
Sequence of Phosphatidylinositol 3-kinase catalytic subunit type 3 (Homo sapiens) (Q8NEB9 whole entry, the tested form may be a part): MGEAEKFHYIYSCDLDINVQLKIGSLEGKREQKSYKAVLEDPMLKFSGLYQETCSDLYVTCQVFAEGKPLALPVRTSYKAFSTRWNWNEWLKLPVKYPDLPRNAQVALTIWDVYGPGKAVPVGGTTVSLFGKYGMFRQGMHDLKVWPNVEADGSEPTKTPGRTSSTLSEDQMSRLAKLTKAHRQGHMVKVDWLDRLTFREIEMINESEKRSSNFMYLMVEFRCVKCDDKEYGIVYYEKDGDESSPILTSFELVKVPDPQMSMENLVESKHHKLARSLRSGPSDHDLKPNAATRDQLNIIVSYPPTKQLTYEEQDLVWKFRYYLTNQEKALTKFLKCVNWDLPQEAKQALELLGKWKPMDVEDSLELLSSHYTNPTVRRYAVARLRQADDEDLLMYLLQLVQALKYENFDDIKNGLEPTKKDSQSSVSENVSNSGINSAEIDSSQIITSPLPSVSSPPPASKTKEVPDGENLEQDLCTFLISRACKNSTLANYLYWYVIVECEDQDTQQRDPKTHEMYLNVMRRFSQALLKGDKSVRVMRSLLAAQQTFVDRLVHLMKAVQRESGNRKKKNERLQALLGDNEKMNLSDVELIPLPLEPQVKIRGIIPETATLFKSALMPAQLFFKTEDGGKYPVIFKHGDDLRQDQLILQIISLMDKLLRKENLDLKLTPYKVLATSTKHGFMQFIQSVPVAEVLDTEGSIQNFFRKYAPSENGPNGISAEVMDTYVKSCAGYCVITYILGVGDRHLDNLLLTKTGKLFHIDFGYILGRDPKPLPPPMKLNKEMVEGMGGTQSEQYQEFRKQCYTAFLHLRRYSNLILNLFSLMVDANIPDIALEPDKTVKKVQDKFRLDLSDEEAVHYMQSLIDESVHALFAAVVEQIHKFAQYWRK

[11] = molecular target: Serine/threonine-protein kinase PAK 6 (Homo sapiens) (UniProt Q9NQU5); assay: Inhibition of recombinant human N-terminal GST-tagged PAK6 (2 to 681 residues) expressed in Escherichia coli assessed as remaining activity at 1 uM using RRRLSFAEPG as substrate incubated for 30 mins in presence of [gamma-33P]ATP by filter binding method relative to control; procedure, shortened: as §3
mTORC2 (Homo sapiens) = mTORC2 (Homo sapiens) (UniProt P42345+Q6R327+Q9BVC4+Q9BPZ7); conditions: HEK293, dose 30-1000 nM, time 30.0 min
[12] = molecular target: Dual specificity tyrosine-phosphorylation-regulated kinase 2 (Homo sapiens) (UniProt Q92630); assay: Inhibition of recombinant human N-terminal GST-tagged DYRK2 (3 to 528 residues) expressed in Escherichia coli assessed as remaining activity at 10 uM using KKISGRLSPIMTEQ as substrate incubated for 30 mins in presence of [gamma-33P]ATP by filter binding method relative to control
Sequence of Dual specificity tyrosine-phosphorylation-regulated kinase 2 (Homo sapiens) (Q92630 whole entry, the tested form may be a part): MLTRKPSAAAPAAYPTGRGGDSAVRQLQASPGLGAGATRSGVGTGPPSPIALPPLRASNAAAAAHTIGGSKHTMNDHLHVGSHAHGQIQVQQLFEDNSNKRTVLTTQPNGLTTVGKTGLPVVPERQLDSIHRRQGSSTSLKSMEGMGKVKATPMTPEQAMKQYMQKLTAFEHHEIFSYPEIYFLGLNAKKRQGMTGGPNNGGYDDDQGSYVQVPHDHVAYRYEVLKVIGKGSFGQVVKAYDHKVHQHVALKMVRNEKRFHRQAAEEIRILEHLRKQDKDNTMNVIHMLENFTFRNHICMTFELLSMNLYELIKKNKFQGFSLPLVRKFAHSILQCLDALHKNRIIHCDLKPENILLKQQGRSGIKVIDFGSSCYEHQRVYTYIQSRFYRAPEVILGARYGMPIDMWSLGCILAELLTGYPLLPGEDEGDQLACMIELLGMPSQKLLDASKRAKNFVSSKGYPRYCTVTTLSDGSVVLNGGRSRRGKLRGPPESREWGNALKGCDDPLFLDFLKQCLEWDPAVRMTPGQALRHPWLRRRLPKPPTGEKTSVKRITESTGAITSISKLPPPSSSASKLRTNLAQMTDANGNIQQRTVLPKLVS
Procedure, shortened: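 Run robotically for 30 min at 21 °C under linear conditions. Compound at 1 or 10 µM. Percentage activity remaining versus control without compound, triplicate mean ± S.D.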

[13] = molecular target: MAP kinase-activated protein kinase 2 (Homo sapiens) (UniProt P49137); assay: Inhibition of recombinant human N-terminal GST/C-terminal Myc-tagged MAPKAPK2 (46 to 400 residues) expressed in Escherichia coli assessed as remaining activity at 1 uM using KKLNRTLSVA as substrate incubated for 30 mins in presence of [gamma-33P]ATP by filter binding method relative to control
Sequence of MAP kinase-activated protein kinase 2 (Homo sapiens) (P49137 whole entry, looked up, the tested form may be a part): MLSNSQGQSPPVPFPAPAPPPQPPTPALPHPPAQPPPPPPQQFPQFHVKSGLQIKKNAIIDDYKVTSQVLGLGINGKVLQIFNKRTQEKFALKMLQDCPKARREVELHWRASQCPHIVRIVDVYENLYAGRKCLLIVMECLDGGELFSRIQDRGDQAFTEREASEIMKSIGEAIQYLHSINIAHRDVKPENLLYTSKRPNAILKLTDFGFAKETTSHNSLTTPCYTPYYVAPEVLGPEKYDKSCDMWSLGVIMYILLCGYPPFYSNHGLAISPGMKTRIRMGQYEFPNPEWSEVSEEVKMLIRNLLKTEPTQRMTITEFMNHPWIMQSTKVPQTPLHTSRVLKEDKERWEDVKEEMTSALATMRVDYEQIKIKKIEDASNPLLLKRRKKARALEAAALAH
Procedure, shortened: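 Incubations ran robotically for 30 min at room temperature (21 °C) under linear conditions. Results are percent activity remaining versus controls without compound, as the mean of triplicates ± S.D.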

mTORC1 (Homo sapiens) = mTORC1 (Homo sapiens) (UniProt P42345+Q8N122+Q9BVC4); conditions: HEK293, dose 30-1000 nM, time 30.0 min

COc1ccc(-c2ccc3c(N4CCOCC4)nc(N4C[C@@H](C)O[C@@H](C)C4)nc3n2)cc1CO [Ku-0063794]
Activity [1]: 99%
Activity [2]: 96%
Activity [3]: 117%
Activity [4]: 102%
Activity [5]: 86%
Activity [6]: 100%
Activity [7]: 90%
inhibition (HEK293): inactive
Activity [8]: 88%
Activity [9]: 92%
Activity [10]: 101%
Activity [11]: 75%
inhibition (mTORC2 (Homo sapiens)): Dose-Dependent Effect
Activity [12]: 96%
Activity [13]: 98%
inhibition (mTORC1 (Homo sapiens)): Dose-Dependent Effect
